Consider 20 compounds from ChEMBL document CHEMBL1124947, “Cationic antiprotozoal drugs. Trypanocidal activity of 2-(4'-formylphenyl)imidazo[1,2-a]pyridinium guanylhydrazones and related derivatives of quaternary heteroaromatic compounds” (J Med Chem, 1990).

Molecules are shown by their SMILES.

Assay type in all cases: functional
In experiment [1] the test system is Mus musculus. Briefly: Trypanocidal Activity at I.C.E. value 0.12 when administered perorally.
Experiment [2] concerns Mus musculus. In words: Trypanocidal Activity at I.C.E. value 0.21 when administered subcutaneously.
Experiment [3] relates to Mus musculus. Briefly: Trypanocidal Activity at I.C.E. value 0.17 when administered perorally.
Experiment [4] relates to Mus musculus. Briefly: Trypanocidal Activity at I.C.E. value 0.19 when administered subcutaneously.
Experiment [5] relates to Mus musculus. In words: Trypanocidal Activity at I.C.E. value 0.20 when administered subcutaneously.
In experiment [6] the test system is Mus musculus. In words: Trypanocidal Activity at I.C.E. value 0.50 when administered subcutaneously. An outline of the steps:
(§1)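 Blood-stage T. rhodesiense infection came from a standard inoculum lethal to all untreated mice. Drug was given by subcutaneous injection to groups of five mice. Survival beyond 30 days counted as cure. […] Sub-curative doses scored 0, and data were normalized at each dose.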

The test system of experiment [7] is Mus musculus. Briefly: Trypanocidal Activity at I.C.E. value 0.85 when administered subcutaneously. An outline of the steps:
(§2)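 Mice, in groups of five per dose, were given a standard inoculum of blood-stage T. rhodesiense that is lethal to all untreated controls, then dosed subcutaneously. Usually 11 dose levels were used (2^n × 0.42 mg/kg).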

For experiment [8], the system named is Mus musculus. Briefly: Trypanocidal Activity at I.C.E. value 0.06 when administered perorally.
Experiment [9] deals with Mus musculus. In words: Trypanocidal Activity at I.C.E. value 0.86 when administered subcutaneously. An outline of the steps:
as §2

Experiment [10] has as its system Mus musculus. Briefly: Trypanocidal Activity at I.C.E. value 0.22 when administered subcutaneously.
The test system of experiment [11] is Trypanosoma brucei rhodesiense. Briefly: In Vitro measurement of inhibition of thymidine uptake in cell culture of Trypanosoma rhodesiense. The conditions noted are these: read-out: ID50 (the source's name). An outline of the steps:
(§3)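 Parasites harvested from infected rats and incubated 3 h across a drug concentration series, usually 0.1–100 µg/mL. Incorporation of radiolabeled thymidine measured. ID50 is the concentration (µg/mL) producing 50% inhibition.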

The subject of experiment [12] is Trypanosoma brucei rhodesiense. In words: In Vitro measurement of inhibition of leucine uptake in cell culture of Trypanosoma rhodesiense. The note with it: read-out: ID50 (the source's name). An outline of the steps:
(§4)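 Trypanosomes harvested from infected rats, cultured 3 h with several concentrations of drug, usually 0.1–100 µg/mL. Radiolabeled L-leucine uptake measured. ID50 is the concentration in µg/mL giving 50% inhibition of incorporation.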

Experiment [13] concerns Mus musculus. In words: Trypanocidal Activity was determined after subcutaneous administration. An outline of the steps:
as §2

In experiment [14] the test system is Mus musculus. Briefly: Trypanocidal Activity at I.C.E. value 0.36 when administered subcutaneously.
The subject of experiment [15] is Mus musculus. In words: Trypanocidal Activity at I.C.E. value 0.45 when administered perorally.
The test system of experiment [16] is Trypanosoma brucei rhodesiense. Briefly: In Vitro measurement of inhibition of thymidine uptake in cell culture of Trypanosoma rhodesiense. The note with it: read-out: ID50 (the source's name). An outline of the steps: as §3
Experiment [17] deals with Trypanosoma brucei rhodesiense. Briefly: In Vitro measurement of inhibition of leucine uptake in cell culture of Trypanosoma rhodesiense. The note with it: read-out: ID50 (the source's name). An outline of the steps: as §4
Experiment [18] relates to Mus musculus. Briefly: Trypanocidal Activity at I.C.E. value 0.63 when administered subcutaneously. An outline of the steps: as §2
For experiment [19], the system named is Mus musculus. In words: Trypanocidal Activity at I.C.E. value 0.45 when administered subcutaneously. An outline of the steps:
as §1

The test system of experiment [20] is Mus musculus. In words: Trypanocidal Activity at I.C.E. value 0.35 when administered perorally.
The subject of experiment [21] is Mus musculus. In words: Trypanocidal Activity at I.C.E. value 0.46 when administered subcutaneously. An outline of the steps:
as §1

The subject of experiment [22] is Mus musculus. Briefly: Trypanocidal Activity at I.C.E. value 0.49 when administered perorally.
The test system of experiment [23] is Mus musculus. In words: Trypanocidal Activity at I.C.E. value 0.49 when administered subcutaneously. An outline of the steps: as §1
Experiment [24] concerns Mus musculus. In words: Trypanocidal Activity at I.C.E. value 0.23 when administered subcutaneously. An outline of the steps: as §1
Experiment [25] has as its system Mus musculus. Briefly: Trypanocidal Activity at I.C.E. value 0.53 when administered perorally.
Experiment [26] deals with Mus musculus. In words: Trypanocidal Activity at I.C.E. value 0.71 when administered subcutaneously. An outline of the steps: as §2

In the case of `Br.C[n+]1ccc(COc2ccc(/C=N/NC3=NCCN3)cc2)cc1.[Br-]`, the CD50 amounted to 424 mg/kg with Mus musculus [1] and 13 mg/kg with Mus musculus [2].
As to `Br.C[n+]1ccccc1COc1ccc(/C=N/NC(=N)N2CCCC2)cc1.[Br-]`, the CD50 with Mus musculus [3] worked out at 106 mg/kg; in the experiment with Mus musculus [4], 0.1 mg/kg.
In turn, `C=CC[n+]1c(-c2ccc(NC(C)=O)cc2)cn2ccccc21.[Br-]` yielded a CD50 in the experiment on Mus musculus [5] of 26 mg/kg.
`Br.CCCCNC(=N)N/N=C/c1ccc(-c2cn3ccccc3[n+]2C)cc1.[Br-]` returned a CD50 in the experiment on Mus musculus [6] of 0.8 mg/kg.
In the experiment with Mus musculus [7], `Br.Cc1ccc2n(c1)cc(COc1ccc(/C=N/NC(=N)NO)cc1)[n+]2C.[Br-]` returned a CD50 of 0.2 mg/kg.
As to `Br.Cn1c[n+](Cc2ccc(/C=N/NC(=N)N)cc2)c2ccccc21.[Br-]`, the CD50 was 6.6 mg/kg in the experiment with Mus musculus [4] and 424 mg/kg in the experiment on Mus musculus [8].
For `Br.Cc1ccc2n(c1)cc(COc1ccc(/C=N/NC3=NCCN3)cc1)[n+]2C.[Br-]`, the CD50 in the experiment with Mus musculus [9] amounted to 0.8 mg/kg.
In the case of `Br.C[n+]1c(-c2ccc(/C=N/NC(=N)NN3CCOCC3)cc2)cn2ccccc21.[Br-]`, the CD50 in the experiment on Mus musculus [10] was 0.8 mg/kg. The IC50 turned out to be 6.7 µg/mL in experiment [11] and 9.7 µg/mL in [12].
Take `CCNC(=N)N/N=C/c1ccc(OCc2n(C)cc[n+]2C)cc1.Cc1ccc(S(=O)(=O)O)cc1.Cc1ccc(S(=O)(=O)[O-])cc1`: the CD50 in the experiment on Mus musculus [13] was found to be 6.6 mg/kg.
Turning to `Br.C[n+]1cccc(COc2ccc(/C=N/NC3=NCCN3)cc2)c1.[Br-]`, the CD50 with Mus musculus [14] stood at 3.3 mg/kg; with Mus musculus [15], 13 mg/kg.
For the compound `Br.CCCNC(=N)N/N=C/c1ccc(-c2cn3ccc(C)cc3[n+]2C)cc1.[Br-]`, the values for the IC50 in [16] and in experiment [17] were 1.9 µg/mL and 4.6 µg/mL, respectively. Also, the results for the CD50 with Mus musculus [18] and in the experiment with Mus musculus [15] were 0.2 mg/kg and 26 mg/kg, respectively.
Compound `C[n+]1cccc(COc2ccc(/C=N/NC(=N)NO)cc2)c1.Cc1ccc(S(=O)(=O)O)cc1.Cc1ccc(S(=O)(=O)[O-])cc1` returned a CD50 in the experiment on Mus musculus [10] of 1.6 mg/kg. The figures for the IC50 in [11] and in [12] were 3.8 µg/mL and 10.3 µg/mL, respectively.
On to `Br.C[n+]1cccc(COc2ccc(/C=N/NC3=NCCCN3)cc2)c1.[Br-]`, for which the CD50 with Mus musculus [19] came out at 0.8 mg/kg; in the experiment with Mus musculus [20] it was 53 mg/kg. Also, the IC50 in [11] is 3.7 µg/mL; in [12], over 10 µg/mL.
As for `Br.Cc1ccc2n(c1)cc(COc1ccc(/C=N/NC(=N)N3CCCC3)cc1)[n+]2C.[Br-]`, the CD50 in the experiment with Mus musculus [21] was found to be 0.8 mg/kg; in the experiment on Mus musculus [22], 13 mg/kg.
In the experiment on Mus musculus [23], `Br.Cc1ccc2n(c1)cc(-c1ccc(/C=N/NC(=N)N3CCCC3)cc1)[n+]2C.[Br-]` gave a CD50 of 0.1 mg/kg.
`Br.Cn1c[n+](Cc2ccc(/C=N/NC(=N)N3CCCC3)cc2)c2ccccc21.[Br-]`: the CD50 came out at 424 mg/kg with Mus musculus [1] and 6.6 mg/kg in the experiment on Mus musculus [24]. In addition, the IC50 turned out to be 0.6 µg/mL in experiment [11] and 0.7 µg/mL in experiment [12].
With `Br.C/N=C(\NC)N/N=C/c1ccc(OCc2cn3ccccc3[n+]2C)cc1.[Br-]`, the figures for the CD50 with Mus musculus [19] and with Mus musculus [20] were 0.8 mg/kg and 53 mg/kg, respectively.
With `C[n+]1c(-c2ccc(/C=N/Nc3nc[nH]n3)cc2)cn2ccsc21.[Br-]`, the CD50 in the experiment with Mus musculus [6] is 13 mg/kg.
In the case of `C[n+]1c(/C=C/c2ccc(/C=N/NC3=NCCCN3)cc2)cn2ccccc21.[Br-]`, the CD50 was 13 mg/kg with Mus musculus [25] and 0.4 mg/kg in the experiment on Mus musculus [26].
`Cc1ccc2n(c1)cc(-c1ccc(/C=N/NC(=N)N[N+](=O)[O-])cc1)[n+]2C.[Br-]` returned a CD50 in the experiment on Mus musculus [13] of under 26 mg/kg.
